Entries after “also recorded” stand apart in the source; their conditions may differ.
Experiments:
[1] = target: T1, Δ21TgCEN1 (Toxoplasma gondii, UniProt A0A125YHX7); experiment: Turbidimetry at 340 nm, Δ21TgCEN1; assay type: physicochemical; settings: 20 µM Δ21TgCEN1 + 50 µM N21, 1 mM CaCl2, 20 mM KCl pH 7.5, 37°C
T1 sequence (A0A125YHX7 22-169): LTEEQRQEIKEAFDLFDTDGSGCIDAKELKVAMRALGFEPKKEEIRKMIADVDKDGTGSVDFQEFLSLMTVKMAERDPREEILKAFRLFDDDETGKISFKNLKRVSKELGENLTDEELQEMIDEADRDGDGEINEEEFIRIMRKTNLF
Outline: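 Construct lacking residues 1–21 (E. coli Rosetta) at 20 µM in 20 mM Tris–HCl, 20 mM KCl pH 7.5, 1 mM CaCl2, 37°C. A340 followed over time, before and after adding 50 µM synthetic N-terminal peptide (residues 1–21). Peptide alone with CaCl2 run as a control trace.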

[2] = target: T1, Δ21TgCEN1; experiment: DLS particle size / count rate of Δ21TgCEN1; assay type: physicochemical; settings: 50 µM N21, 1 mM CaCl2
Outline: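 Recombinant tag-free Δ21TgCEN1 from E. coli Rosetta (Ni affinity, TEV cleavage). For DLS, 10 µM protein in 20 mM Tris–HCl, 20 mM KCl pH 7.5 with 1 mM CaCl2 at 37°C was spun at 21 000 g for ≥30 min, then measured before and after adding 50 µM N21 peptide. Diameter was reported as number distribution. In parallel, A340 turbidity of 20 µM protein was followed over time.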

[3] = Turbidimetry at 340 nm, N21 peptide alone; assay type: physicochemical; settings: 1 mM CaCl2, 20 mM Tris–HCl, 20 mM KCl pH 7.5, 37°C, turbidity at 340 nm
Outline: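 Synthetic N21 peptide (>90% HPLC purity, mass confirmed by ESI-MS) alone with 1 mM CaCl2 in 20 mM Tris–HCl, 20 mM KCl pH 7.5 at 37°C. Absorbance at 340 nm recorded over time in 1 cm quartz cuvettes.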

[4] = Far-UV CD of the substance alone; assay type: physicochemical; settings: 20 µM, aqueous solution, 50 mM Tris–HCl, 150 mM KCl pH 7.5, 25°C
Outline: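 Synthetic peptide (>90% HPLC purity, mass confirmed by ESI-MS), quantified by ε280 = 5500 M−1 cm−1, at 20 µM. Buffer: 50 mM Tris–HCl, 150 mM KCl pH 7.5, 0.5 mM DTT with 5 mM CaCl2 or EGTA. Spectra 200–250 nm, 0.1 cm cell, 25°C, average of five accumulations, buffer spectrum subtracted.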

[5] = target: T2, C-TgCEN1 (Toxoplasma gondii, UniProt A0A125YHX7); experiment: Turbidimetry at 340 nm, C-TgCEN1; assay type: physicochemical; settings: 20 µM, 1 mM CaCl2, 20 mM KCl pH 7.5, 37°C
Outline: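 Recombinant N-domain (1–94) or C-domain (95–169), Ni-affinity purified. A340 followed over time in a 1 cm cuvette. Standard conditions: 20 µM protein, 20 mM Tris–HCl, 20 mM KCl pH 7.5, 1 mM CaCl2, 37°C. Conditions also varied: CaCl2 0–2 mM, temperature 4–45°C, protein 5–50 µM, KCl 0–150 mM, or 600 µM ANS added.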

[6] = target: T2, C-TgCEN1; experiment: DLS particle size of C-TgCEN1; assay type: physicochemical
Outline: (§1)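 Domains produced in E. coli Rosetta: N-domain residues 1–94 and C-domain 95–169. […] 10 µM protein in 20 mM Tris–HCl pH 7.5, 1 mM CaCl2, at selected KCl concentrations or with 600 µM ANS. Samples centrifuged at 21 000 g for ≥30 min; filtered buffers. Hydrodynamic diameter reported as number distribution (633 nm laser, 173°).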

[7] = test system: EoCEN; settings: addition of XPC peptide; cited from earlier work
[8] = test system: N-TgCEN1; experiment: DLS particle size of N-TgCEN1; assay type: physicochemical, Toxoplasma gondii; settings: 600 µM ANS, 10 µM N-TgCEN1, 1 mM CaCl2
Outline: as §1

[9] = test system: TgCEN1; experiment: DLS particle size of TgCEN1; assay type: physicochemical, Toxoplasma gondii; settings: 600 µM ANS, 1 mM CaCl2, 20 mM Tris–HCl, 20 mM KCl pH 7.5, 37°C
[10] = test system: TgCEN1; experiment: Turbidimetry at 340 nm, TgCEN1 self-assembly; assay type: physicochemical, Toxoplasma gondii; settings: increasing ANS concentrations, 1 mM CaCl2, 20 mM KCl, pH 7.5, 37°C
Outline: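 Full-length protein (E. coli Rosetta) at 20 µM in 20 mM Tris–HCl, 20 mM KCl pH 7.5, 37°C, A340 recorded versus time. Run with 1 mM CaCl2, with 1 mM EGTA, or with EGTA added to Ca2+-saturated protein. Ca2+ series 5–2000 µM, read at 25 min versus metal/protein ratio. Also varied: temperature 4–45°C, protein 5–50 µM, KCl 0–150 mM, and 600 µM ANS.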

[11] = 600 µM ANS, 10 µM C-TgCEN1, 1 mM CaCl2

1-MHSRKGASSLPRGRGAGKKTE-21 [N21]
Δ21TgCEN1 light scattering at 340 nm with N21 [1]: an increase in the light scattering at 340 nm
DLS count rate of Δ21TgCEN1 with N21 [2]: increase
Ca^2+-induced aggregation of peptide alone [3]: did not aggregate upon addition of Ca^2+ in solution

C-TgCEN1: C-terminal domain of TgCEN1, 95–169 aa
far-UV CD conformation alone [4]: well-folded
turbidity at 340 nm [5]: no turbidity changes at 340 nm
particle diameter ([6]; 10 µM, 1 mM CaCl2, 20 mM Tris–HCl, 20 mM KCl pH 7.5): 311 ± 1 nm
DLS profile vs salt ([6]; 10 µM, selected KCl concentrations, 1 mM CaCl2): only small changes in the DLS profiles

XPC peptide: XPC peptide added to centrin from Euplotes octocarinatus (EoCEN), cited ref 43 (NWKLLAKGLLIRERLKR)
effect on protein aggregates [7]: dissociation of protein aggregates

O=S(=O)(O)c1cccc2cccc(Nc3ccccc3)c12 [ANS, 1-anilino-8-naphthalenesulphonic acid, reference compound]
effect of ANS on association of N-TgCEN1 [8]: no effect
hydrodynamic diameter of TgCEN1 particles with ANS [9]: ~238 nm
diameter of new species of C-TgCEN1 with ANS (larger) [6, 11]: 35 ± 1 nm
diameter of new species of C-TgCEN1 with ANS (smaller) [6, 11]: 7.96 ± 0.01 nm
TgCEN1 final turbidity at 340 nm with ANS [10]: decreased at increasing ANS concentrations; also recorded: only partially quenched the aggregation process

Source: publication PMC8286830 (Biochemical Journal, 2021)
